# Reference: the EternaBench riboswitch data
# Tested on: MS2 coat protein
# Assay: apparent Kd, MS2 coat protein; higher = weaker binding; RNA-MaP array; tryptophan 2.4 mM where present
# How it was run: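 Binding was read on Illumina sequencing-chip clusters where stalled E. coli RNA polymerase had transcribed each design. A titration of SNAP-549-labelled MS2 coat protein began at 0.7 or 1.5 nM and doubled to 3 µM, once without ligand and once with constant ligand, in 100 mM Tris-HCl pH 7.5, 80 mM KCl, 4 mM MgCl2, BSA, DTT, yeast tRNA and Tween-20. The apparent Kd is the median of filtered per-cluster binding-curve fits, based on green signal normalised to red-channel RNA signal and control-cluster median Fmax.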
# [1] = designed as: ON switch for tryptophan, no ligand
# [2] = ligand present: tryptophan, designed as: ON switch for tryptophan
# [3] = designed as: OFF switch for tryptophan, no ligand
# [4] = ligand present: tryptophan, designed as: OFF switch for tryptophan
Sequence,apparent Kd [1],apparent Kd [2],apparent Kd [3],apparent Kd [4]
AAAGCCACUUCGGCCGCCACUACAACAUGAGGAUCACCCAUGUACCUCGUGUACGGUCCGAGGAGUAGGACCGGGAAGUGGUGGA,0.132 µM,0.0528 µM,,
UACUUGCUGACGGCCGCCACUAGAACAUGAGGAUCACCCAUGUACCCGGUCCUAAUCCUCAUGACUAGGACCGGGUCAGCAAGAU,,,0.0224 µM,0.0215 µM
GGAGUCGUCACGGCCGCCACUGCGGUGGUGUGACAUGAGGAUCACCCAUGUUGUCAUGCGGCCCUUAGGACCGGGUGUCGGUUCC,,,0.0515 µM,0.0591 µM
ACAUGAGGAUCACCCAUGUGCAUCACCCGACGAGGACCGGUACGGCCGCCACUCGGGUAUAUAUUUACAUCGGGUGAUUUUACGU,0.0228 µM,0.021 µM,,
AAACAUGAGGAUCACCCAUGUCCUCCUGUCCGAGGACCGGUACGGCCGCCACUCGGUUCUCGGGAGGAUGGUCAAAGACUAUCCA,0.29 µM,0.253 µM,,
AGUAUUGGAAACAGUACUAGUGAUCCGGUCCGAGGACCGGUACGGCCGCCACUCGAUUUAAAUAAACAUGAGGAUCACCCAUGUA,,,0.0138 µM,0.0252 µM
GCGUUCUCUGCGGCCGCCACUCAAGGAGCUACAUAGCUCCUAGACAUGAGGAUCACCCAUGUGGCGAGGACCGGGUAGAUCCUUA,0.202 µM,0.168 µM,,
AGCUACUCGUUCCUCAUGUACGAGUGGCAACGAGGACCGGUACGGCCGCCACUCGAAUAAACAUGAGGAUCACCCAUGUACAAAU,0.0546 µM,0.12 µM,,
GAUUAAACAUGAGGAUCACCCAUGUAUAUACGAGGACCGGUACGGCCGCCACUCGUAAACGAGUAUCCUCGAAUAAACAUGAUAA,0.134 µM,0.0427 µM,,
AACAUACAAUAAUAGGUGGAUAUAAGGCGGCGAGGACCGGUACGGCCGCCACUCGCGUACAUGAGGAUCACCCAUGUCUGAAACU,0.0232 µM,0.0281 µM,,
UAUCGUCAGACGGCCGCCACUAGAACAUGAGGAUCACCCAUGUACGGCCGCCCGGUAUGGGUGUCUAGGACCGGGUCUGACGAAU,,,0.0305 µM,0.039 µM
AGCCACUCGAGUGAUCCUCACGAGUGGCUACGAGGACCGGUACGGCCGCCACUCGAAUUAACAUGAGGAUCACCCAUGUAAUAAU,0.152 µM,0.0396 µM,,
UGUCAGCGAAAGUUGACAUGCAGUGCCGGUCGAGGACCGGUACGGCCGCCACUCGAUCUCUCGUACAUGAGGAUCACCCAUGUCG,0.0135 µM,0.0138 µM,,
GAGGAAACUCACAUGAGGAUCACCCAUGUACGAGGACCGGUACGGCCGCCACUCGAAACCAUGGGCGGUUGUACAUGGAAACAUG,,,0.0248 µM,0.0748 µM
AGAUGAGUCACGGCCGCCACUCACUUCAGGUUCACCCUUGGUUAACAUGAGGAUCACCCAUGUGGGAGGACCGGGUGAUGAGCAU,,,0.0162 µM,0.0129 µM
UUAUAAGUACCGGUCCUCAGAUCCUCAUGACGAGGACCGGUACGGCCGCCACUCGAAACAUGAGGAUCACCCAUGUAAUAAUAAU,,,0.0242 µM,0.0215 µM
UAUCGUCAGACGGCCGCCACUAGAACAUGAGGAUCACCCAUGUACCCGGUCCAUUCCUCAUUAACUAGGACCGGGUCUGACGAAU,,,0.125 µM,0.0302 µM
